Measurements as given in ChEMBL document CHEMBL2417380, “Synthesis, pharmacological assessment, and molecular modeling of 6-chloro-pyridonepezils: new dual AChE inhibitors as potential drugs for the treatment of Alzheimer's disease” (Eur J Med Chem, 2013).

Assays:
Acetylcholinesterase = Acetylcholinesterase (Homo sapiens, UniProt P22303); assay: Inhibition of purified human erythrocyte AChE using […] as substrate by Ellman's method
Cholinesterase [1] = target: T1, Cholinesterase (Homo sapiens, UniProt P06276); assay: Inhibition of human plasma BuChE using butyrylthiocholine as substrate by Ellman's method
Outline: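 Ellman spectrophotometric assay with BuChE from human serum in 100 mM phosphate buffer, pH 8.0, at 30 °C. Butyrylthiocholine (0.4 mM) was the substrate and DTNB 0.2 mM. Absorbance change at 412 nm gave IC50 as the concentration giving 50% inhibition. Values are mean ± s.e.m. of at least three experiments run in quadruplicate.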

[2] = Permeability of the compound at 1 mg/ml after 4 hrs by PAMPA; type: ADME; settings: read-out: permeability
Outline: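 PAMPA-BBB: donor filter impregnated with porcine brain lipid in dodecane (20 mg/mL). Compound dissolved in PBS (pH 7.4)/ethanol (7:3) and filtered before loading into the donor wells. The acceptor wells held PBS/ethanol (7:3). Incubated undisturbed 4 h at 25 °C. Acceptor concentration measured by UV at five wavelengths, in four wells, over at least three independent runs; mean (SD).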

Homo sapiens = species: Homo sapiens; assay: Selectivity index, ratio of IC50 for human plasma BuChE to IC50 for purified human erythrocyte AChE
Outline: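 Index computed as hBuChE IC50 divided by hAChE IC50. Both IC50s come from the Ellman assay in 100 mM phosphate buffer, pH 8.0, at 30 °C, read at 412 nm with DTNB 0.2 mM. AChE was purified from human erythrocytes with acetylthiocholine substrate; BuChE came from human serum with butyrylthiocholine substrate, each substrate at 0.4 mM.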

Cholinesterase [3] = target: T1, Cholinesterase; assay: Ratio of donepezil IC50 to compound IC50 for human plasma BuChE

T1 sequence (P06276 whole entry): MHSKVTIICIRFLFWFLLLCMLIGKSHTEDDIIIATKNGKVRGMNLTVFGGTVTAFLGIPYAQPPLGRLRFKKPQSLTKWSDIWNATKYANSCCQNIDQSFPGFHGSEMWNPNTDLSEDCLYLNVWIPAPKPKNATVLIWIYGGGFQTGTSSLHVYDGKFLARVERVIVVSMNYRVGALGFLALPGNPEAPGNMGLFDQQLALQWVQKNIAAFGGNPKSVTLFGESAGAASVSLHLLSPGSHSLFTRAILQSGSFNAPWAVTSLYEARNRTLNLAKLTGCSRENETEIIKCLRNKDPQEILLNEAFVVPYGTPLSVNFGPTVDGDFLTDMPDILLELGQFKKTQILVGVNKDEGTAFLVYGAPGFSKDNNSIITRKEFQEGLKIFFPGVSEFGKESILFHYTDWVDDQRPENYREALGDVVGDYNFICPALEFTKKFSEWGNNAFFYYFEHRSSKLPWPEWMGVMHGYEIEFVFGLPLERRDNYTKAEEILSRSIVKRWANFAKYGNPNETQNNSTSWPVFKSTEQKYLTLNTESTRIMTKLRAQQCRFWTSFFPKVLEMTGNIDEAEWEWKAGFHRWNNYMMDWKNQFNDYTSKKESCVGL
Chain of Acetylcholinesterase (P22303 whole entry): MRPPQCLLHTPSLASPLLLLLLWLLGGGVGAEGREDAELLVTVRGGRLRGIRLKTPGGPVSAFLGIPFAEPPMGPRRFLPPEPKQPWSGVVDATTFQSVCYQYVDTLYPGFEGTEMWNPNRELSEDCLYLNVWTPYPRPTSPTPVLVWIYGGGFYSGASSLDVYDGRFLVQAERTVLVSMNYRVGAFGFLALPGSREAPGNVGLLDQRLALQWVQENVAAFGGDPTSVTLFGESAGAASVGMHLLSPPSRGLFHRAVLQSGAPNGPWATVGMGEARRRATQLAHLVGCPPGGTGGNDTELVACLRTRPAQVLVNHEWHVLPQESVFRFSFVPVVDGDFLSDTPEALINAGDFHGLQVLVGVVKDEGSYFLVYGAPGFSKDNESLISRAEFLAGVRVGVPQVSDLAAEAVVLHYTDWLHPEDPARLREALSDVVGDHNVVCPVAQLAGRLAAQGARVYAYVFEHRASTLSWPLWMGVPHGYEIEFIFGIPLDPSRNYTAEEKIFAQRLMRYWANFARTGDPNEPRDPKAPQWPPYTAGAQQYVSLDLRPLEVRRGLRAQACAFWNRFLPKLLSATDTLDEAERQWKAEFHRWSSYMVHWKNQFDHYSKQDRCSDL

SMILES | IC50 (Acetylcholinesterase) [µM] | IC50 (Cholinesterase [1]) [µM] | Papp at 4 h, 1 mg/ml [2] [×10⁻⁶ cm/s] | Ratio IC50 (Homo sapiens) | Ratio IC50 (Cholinesterase [3])
N#Cc1c(Cl)nc(NC2CCN(Cc3ccccc3)CC2)c(C#N)c1-c1ccccc1 | 9.43 | > 10 | – | – | –
N#Cc1cc(C#N)c(NCCCCC2CCN(Cc3ccccc3)CC2)nc1Cl | 0.013 | 8.13 | 6.99 | 625 | –
N#Cc1cc(C#N)c(NCCCC2CCN(Cc3ccccc3)CC2)nc1Cl | 0.054 | 8.39 | 5.98 | 155 | –
N#Cc1c(NCCC2CCN(Cc3ccccc3)CC2)nc(NCCC2CCN(Cc3ccccc3)CC2)c(C#N)c1-c1ccccc1 | 9.77 | > 10 | – | – | –
N#Cc1cc(C#N)c(NC2CCN(Cc3ccccc3)CC2)nc1NC1CCN(Cc2ccccc2)CC1 | 7.3 | > 10 | 5 | – | –
N#Cc1cc(C#N)c(NCCC2CCN(Cc3ccccc3)CC2)nc1Cl | 0.31 | 0.47 | 8.52 | 1.52 | 5
N#Cc1c(Cl)nc(NCCC2CCN(Cc3ccccc3)CC2)c(C#N)c1-c1ccccc1 | 4.4 | > 10 | – | – | –
N#Cc1c(Cl)nc(NCCCCC2CCN(Cc3ccccc3)CC2)c(C#N)c1-c1ccccc1 | 0.031 | 5.62 | 10.3 | 181 | –
N#Cc1c(Cl)nc(NCCCC2CCN(Cc3ccccc3)CC2)c(C#N)c1-c1ccccc1 | 3.86 | 9.41 | 10.1 | 2.43 | –
N#Cc1cc(C#N)c(NC2CCN(Cc3ccccc3)CC2)nc1Cl | 5.35 | > 10 | 7.39 | – | –
